Data published in ChEMBL document CHEMBL4725346, “Syntheses and Evaluation of New Bisacridine Derivatives for Dual Binding of G-Quadruplex and i-Motif in Regulating Oncogene c-myc Expression” (J Med Chem, 2020).
The source made the active and inactive calls. The calls are words filed in the database; no cut-off is given here.

Key:
[1] = tested on: SiHa; assay: Induction of apoptosis in human SiHa cells assessed as necrotic cells at 0.6 uM after 24 hrs by annexin V/FITC-propidium iodide staining-based flow cytometric method ( Rvb = 0.1%); format: functional
[2] = tested on: SiHa; assay: Induction of cell cycle arrest in human SiHa cells assessed as accumulation of cells at G2/M phase at 0.60 uM after 24 hrs by propidium iodide staining based flow cytometry (reference value: 29.71%); format: functional; conditions: dose 0.6 µM
[3] = tested on: Quadruplex DNA; assay: Binding affinity to c-myc promoter G-quadruplex/i-motif in human SiHa cells assessed as reduction in c-myc expression at 2.5 uM incubated for 24 hrs by Western blot analysis; format: cell-based; parameters: scale not given: the % may be the effect or the level left
Summary of the method: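 SiHa cells treated 24 h at 0, 0.625, 1.25 and 2.5 μM, then lysed in buffer with 1 mM PMSF. Protein measured by BCA, equal loads run on 8% gel and blotted to PVDF. Probed with anti-c-MYC and anti-β-actin (loading control), HRP anti-rabbit secondary, chemiluminescence read-out.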

[4] = Stabilization of c-myc promoter i-motif DNA Py33 (unknown origin) assessed as decrease in positive peak intensity at pH 5.5 measured at 288 nanometer by CD spectroscopy
Summary of the method: (§1)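 Py33 at 1 µM in 1× BPES pH 5.5 (pH 6.8 random-coil reference), with or without ligand. Annealed at 95 °C for 5 min, cooled, kept at 4 °C overnight. CD spectra in a 4 mm cuvette over 230–350 nm, three scans averaged, buffer-corrected; peaks followed at 288 and 260 nm.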

[5] = tested on: SiHa; assay: Inhibition of c-myc transcription in human SiHa cells harboring c-myc deleted promoter G-quadruplex/i-motif (unknown origin) assessed as decrease in ratio of renilla/firefly luciferase activity at 0.025 to 0.1 uM after 48 hrs by dual-luciferase reporter assay; format: functional, cell-based; conditions: dose microM 0.025-0.1, time 48.0 hrs
Summary of the method: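 Psicheck2 plasmid carrying deleted c-myc promoter (lacking NHE III₁ G/C-rich sequence), 200 ng, lipofected into SiHa cells. Compound added 8 h post-transfection, cells kept 48 h at 37 °C, washed with ice-cold PBS, then Renilla/Firefly luciferase activity ratio measured with a dual-luciferase kit.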

[6] = Binding affinity to 5'-biotin labeled c-myc promoter i-motif DNA Py33 (unknown origin) by UV titration method
[7] = tested on: A549; assay: Antiproliferative activity against human A549 cells after 48 hrs by MTT assay; format: functional, cell-based; conditions: A549, 48 h
Summary of the method: (§2)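 Cells seeded at 5.0×10^3 per well, pre-incubated 12 h at 37 °C, 5% CO2, then exposed to compounds for 48 h; DMSO-only control. MTT (2.5 mg/mL) added for 4 h, formazan dissolved in DMSO, absorbance at 570 nm. Each dose tested in triplicate; IC50 from percentage survival relative to negative control.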

[8] = tested on: Quadruplex DNA; assay: Binding affinity to c-myc wild-type promoter G-quadruplex/i-motif (unknown origin) expressed in human SiHa cells assessed as reduction in c-myc transcription by measuring decrease in ratio of renilla/firefly luciferase activity at 1/3 IC50 after 48 hrs by dual-luciferase reporter assay; format: cell-based
Summary of the method: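 SiHa cells transfected with 200 ng psiCHECK2 plasmid carrying wild-type, mutant or deleted c-myc promoter. Compounds added 8 h after transfection, then incubated 48 h at 37 °C. Cells washed with ice-cold PBS; Renilla/firefly activity ratio read by dual-luciferase assay.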

[9] = tested on: SiHa; assay: Induction of apoptosis in human SiHa cells assessed as increase in cleaved caspase-9 level incubated for 24 hrs by Western blot analysis; format: functional, cell-based; conditions: dose microM 0.6-2.4, time 24.0 hrs
[10] = tested on: Raji; assay: Induction of cell cycle arrest in human Raji cells assessed as accumulation of cells at G2/M phase at 0.15 to 0.6 uM after 24 hrs by propidium iodide staining based flow cytometry; format: functional; conditions: dose microM 0.15-0.6, time 24.0 hrs
[11] = tested on: SiHa; assay: Induction of cell cycle arrest in human SiHa cells assessed as accumulation of cells at S phase at 0.15 uM after 24 hrs by propidium iodide staining based flow cytometry (reference value: 17.74%); format: functional
[12] = tested on: Quadruplex DNA; assay: Binding affinity to 5'-biotin labeled c-myc promoter G-quadruplex DNA Pu27 (unknown origin) by UV titration method; format: nucleic-acid assay
[13] = Stabilization of c-myc promoter i-motif DNA Py33 (unknown origin) assessed as reduction in appearance of random coil confirmation at pH 5.5 by CD spectroscopy; summary of the method: as §1
[14] = tested on: SiHa; assay: Induction of apoptosis in human SiHa cells assessed as late apoptotic cells at 0.6 uM after 24 hrs by annexin V/FITC-propidium iodide staining-based flow cytometric method ( Rvb = 0.4%); format: functional
[15] = tested on: SiHa; assay: Induction of apoptosis in human SiHa cells assessed as early apoptotic cells at 1.2 uM after 24 hrs by annexin V/FITC-propidium iodide staining-based flow cytometric method ( Rvb = 0.3%); format: functional
[16] = tested on: SiHa; assay: Induction of apoptosis in human SiHa cells assessed as necrotic cells at 2.4 uM after 24 hrs by annexin V/FITC-propidium iodide staining-based flow cytometric method ( Rvb = 0.1%); format: functional
[17] = tested on: A-375; assay: Antiproliferative activity against human A-375 cells after 48 hrs by MTT assay; format: functional, cell-based; conditions: A-375, 48 h; summary of the method: as §2
[18] = tested on: Quadruplex DNA; assay: Binding affinity to c-myc promoter G-quadruplex/i-motif in human SiHa cells assessed as reduction in c-myc mRNA level at 2.5 uM incubated for 24 hrs by qRT-PCR analysis; format: cell-based; parameters: scale not given: the % may be the effect or the level left
Summary of the method: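 SiHa cells at 0, 0.625, 1.25 and 2.5 μM for 24 h; DMSO control. Total RNA extracted with TRIzol. 1.5 μg RNA reverse-transcribed with oligo dT18 and M-MLV (42 °C 60 min). PCR of 30 cycles (95/58/72 °C), products run on 1.2% agarose. β-actin as internal control; three repeats.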

[19] = Stabilization of 5'-FAM/3'-TAMRA labeled c-myc promoter i-motif DNA FPy33T (unknown origin) assessed as change in melting temperature at 1 uM by FRET assay (reference value: 53.2 degreeC)
Summary of the method: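 FRET melting of dual FAM/TAMRA-labelled FPy33T annealed in 1× BPES (30 mM potassium phosphate, 1 mM EDTA, 100 mM KCl), pH 5.5. Final 0.2 µM DNA with or without ligand. Excitation 470 nm, emission 530 nm, read every 1 °C over 37–99 °C. ΔTm taken against DNA alone.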

[20] = Toxicity in BALB/c nude mouse xenografted with human SiHa cells assessed as effect on liver weight at 15 mg/kg, ip administered once per 2 days for 18 days; format: organism-based; conditions: in vivo, 432 h, time 18 day
Summary of the method: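 SiHa tumour fragments passaged from donor mice implanted in the underarm of female BALB/c nude mice (six per group). Compound given at 15 mg/kg ip once every two days for 18 days, with saline and cisplatin 0.2 mg/kg control groups. Body weight recorded every two days; at day 18 mice were sacrificed and organs weighed.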

[21] = tested on: SiHa; assay: Induction of apoptosis in human SiHa cells assessed as late apoptotic cells at 1.2 uM after 24 hrs by annexin V/FITC-propidium iodide staining-based flow cytometric method ( Rvb = 0.4%); format: functional

Activity [4]: Active
Activity [6]: Active
IC50 [7]: 180 nM
Activity [12]: Active
Activity [13]: Active
IC50 [17]: 280 nM
ΔTm [19]: 11 °C
Structure (SMILES): Cc1ccc2nc3ccc(C)cc3c(NCCCNCCNCCCNc3c4cc(C)ccc4nc4ccc(C)cc34)c2c1
Activity [1]: 0.5%
Activity [2]: 56.91%
Activity [3]: < 73.9%
Activity [5]: inactive
Activity [8]: Active
Activity [9]: Dose-dependent effect
Activity [10]: Active
Activity [11]: 16.96%
Activity [14]: 3.8%
Activity [15]: 43.2%
Activity [16]: 5.5%
Activity [18]: < 76.9%
Activity [20]: Non-Toxic
Activity [21]: 18.7%
